In PMC3308013 (Journal of Immunology (Baltimore, Md. : 1950), 2011):
Where no end group is shown, it is not given here.

Target: H-2 Kb (Mus musculus, UniProt P01901)
Experiment: MHC peptide binding competition assay, purified H-2 Kb

Sequence of H-2 Kb (P01901 22-369): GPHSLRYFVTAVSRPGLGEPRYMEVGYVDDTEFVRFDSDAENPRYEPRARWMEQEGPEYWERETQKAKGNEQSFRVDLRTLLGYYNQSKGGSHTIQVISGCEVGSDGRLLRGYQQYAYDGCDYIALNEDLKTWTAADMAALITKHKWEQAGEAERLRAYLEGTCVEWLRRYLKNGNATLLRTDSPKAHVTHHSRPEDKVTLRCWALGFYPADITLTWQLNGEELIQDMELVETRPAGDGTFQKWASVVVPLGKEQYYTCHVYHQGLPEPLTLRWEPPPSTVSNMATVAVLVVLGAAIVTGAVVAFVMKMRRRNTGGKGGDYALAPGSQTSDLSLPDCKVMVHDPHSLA
Sequence of H-2 Kb (P61769 21-119 partner): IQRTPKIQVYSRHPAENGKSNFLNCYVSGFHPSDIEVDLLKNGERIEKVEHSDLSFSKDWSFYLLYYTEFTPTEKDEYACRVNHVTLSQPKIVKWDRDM

Row | Sequence | IC50
1 | YRFLFAFL [YRFLFAFL] | 5.4 nM
2 | INNTFLHL [INNTFLHL] | 2 nM
3 | QTFDFGRL [QTFDFGRL] | 2.1 nM
4 | GAINFINL [GAINFINL] | 6.2 nM
5 | LGYAYINS [LGYAYINS] | 10 nM
6 | SFYRFLFA [SFYRFLFA] | 64 nM

Target: H-2 Db (Mus musculus, UniProt P01899)
Experiment: MHC peptide binding competition assay, purified H-2 Db
Method in brief: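 Peptides radiolabelled by chloramine T; 1–10 nM label co-incubated at room temperature for 2 d with 1 μM to 1 nM purified H-2 Db, 1–3 μM human β2-microglobulin and protease inhibitors. Complexes captured on 28-14-8s Ab-coated plates; bound cpm counted. Test peptide at six concentrations over a 100,000-fold range, ≥3 independent assays; IC50 = concentration giving 50% inhibition of label binding.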

Sequence of H-2 Db (P01899 25-362): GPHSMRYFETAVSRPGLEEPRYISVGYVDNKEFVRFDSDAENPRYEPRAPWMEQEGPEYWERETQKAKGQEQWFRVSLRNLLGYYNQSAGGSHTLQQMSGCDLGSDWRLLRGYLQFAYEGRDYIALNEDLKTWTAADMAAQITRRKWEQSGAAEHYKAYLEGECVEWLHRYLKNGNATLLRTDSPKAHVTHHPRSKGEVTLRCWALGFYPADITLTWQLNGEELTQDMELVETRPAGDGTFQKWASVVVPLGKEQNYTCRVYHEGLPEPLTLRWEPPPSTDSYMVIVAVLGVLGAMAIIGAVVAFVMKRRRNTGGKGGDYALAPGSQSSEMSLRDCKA
Sequence of H-2 Db (P61769 21-119, further chain): as the sequence (P61769 21-119 partner) above

Row | Sequence | IC50
7 | AAIENYVRF [AAIENYVRF] | 38 nM
8 | LAVVLWSLL [LAVVLWSLL] | 2780 nM
9 | WMKMNQTLL [WMKMNQTLL] | 131 nM
10 | FGLLNYALV [FGLLNYALV] | 1 nM
11 | SARMLGDVM [SARMLGDVM] | 9210 nM
12 | AVCINNTFL [AVCINNTFL] | 450 nM
13 | YQPLLSNTL [YQPLLSNTL] | 5150 nM
14 | YSVENVGLL [YSVENVGLL] | 1.9 nM
15 | FLPRLGTEL [FLPRLGTEL] | 3050 nM
16 | GAMRAVVPI [GAMRAVVPI] | 499 nM
17 | FAFVNAAHA [FAFVNAAHA] | 4.9 nM
